Data taken from paper PMC8542630 (Cell chemical biology, 2021).

Columns and labels:
[1] = molecular target: T1, Sc-Dyn-lyso (Saccharomyces cerevisiae, UniProt P36022); test: Microscale thermophoresis; format: binding, S. cerevisiae
T1 sequence (P36022 1758-2992 limits assumed): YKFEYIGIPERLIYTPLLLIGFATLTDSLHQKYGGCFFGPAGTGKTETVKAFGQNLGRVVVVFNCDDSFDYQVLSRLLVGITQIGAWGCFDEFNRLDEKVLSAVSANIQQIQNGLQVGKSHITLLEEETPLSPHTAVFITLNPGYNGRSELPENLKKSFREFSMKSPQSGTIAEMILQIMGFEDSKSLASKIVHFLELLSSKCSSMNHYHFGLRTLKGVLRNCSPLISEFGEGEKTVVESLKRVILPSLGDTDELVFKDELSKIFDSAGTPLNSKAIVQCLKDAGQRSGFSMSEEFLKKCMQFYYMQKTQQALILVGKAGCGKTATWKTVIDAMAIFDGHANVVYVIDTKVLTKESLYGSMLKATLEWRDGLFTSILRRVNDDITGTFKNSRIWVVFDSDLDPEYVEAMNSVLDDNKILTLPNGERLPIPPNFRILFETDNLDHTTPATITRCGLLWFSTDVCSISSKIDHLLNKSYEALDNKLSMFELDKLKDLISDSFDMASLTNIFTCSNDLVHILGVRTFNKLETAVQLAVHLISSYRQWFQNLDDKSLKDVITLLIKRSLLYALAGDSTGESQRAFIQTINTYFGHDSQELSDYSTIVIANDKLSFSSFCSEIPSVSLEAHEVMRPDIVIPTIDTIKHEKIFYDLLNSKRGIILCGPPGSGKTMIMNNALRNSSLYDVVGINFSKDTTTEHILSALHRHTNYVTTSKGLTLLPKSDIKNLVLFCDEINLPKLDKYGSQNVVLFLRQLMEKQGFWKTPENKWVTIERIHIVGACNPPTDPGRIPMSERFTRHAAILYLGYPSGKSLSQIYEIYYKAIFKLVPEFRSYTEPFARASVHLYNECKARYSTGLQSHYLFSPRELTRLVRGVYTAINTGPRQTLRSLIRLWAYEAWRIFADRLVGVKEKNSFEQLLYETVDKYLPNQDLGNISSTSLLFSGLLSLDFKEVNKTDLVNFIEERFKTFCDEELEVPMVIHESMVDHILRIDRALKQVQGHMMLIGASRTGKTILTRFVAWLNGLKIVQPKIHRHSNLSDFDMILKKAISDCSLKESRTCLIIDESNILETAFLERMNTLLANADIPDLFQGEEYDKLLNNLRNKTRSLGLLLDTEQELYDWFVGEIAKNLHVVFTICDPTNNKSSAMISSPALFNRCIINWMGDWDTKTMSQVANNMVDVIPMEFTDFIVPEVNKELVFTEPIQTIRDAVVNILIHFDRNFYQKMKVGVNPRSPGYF
T1 sequence (P36022 3301-4092 limits assumed): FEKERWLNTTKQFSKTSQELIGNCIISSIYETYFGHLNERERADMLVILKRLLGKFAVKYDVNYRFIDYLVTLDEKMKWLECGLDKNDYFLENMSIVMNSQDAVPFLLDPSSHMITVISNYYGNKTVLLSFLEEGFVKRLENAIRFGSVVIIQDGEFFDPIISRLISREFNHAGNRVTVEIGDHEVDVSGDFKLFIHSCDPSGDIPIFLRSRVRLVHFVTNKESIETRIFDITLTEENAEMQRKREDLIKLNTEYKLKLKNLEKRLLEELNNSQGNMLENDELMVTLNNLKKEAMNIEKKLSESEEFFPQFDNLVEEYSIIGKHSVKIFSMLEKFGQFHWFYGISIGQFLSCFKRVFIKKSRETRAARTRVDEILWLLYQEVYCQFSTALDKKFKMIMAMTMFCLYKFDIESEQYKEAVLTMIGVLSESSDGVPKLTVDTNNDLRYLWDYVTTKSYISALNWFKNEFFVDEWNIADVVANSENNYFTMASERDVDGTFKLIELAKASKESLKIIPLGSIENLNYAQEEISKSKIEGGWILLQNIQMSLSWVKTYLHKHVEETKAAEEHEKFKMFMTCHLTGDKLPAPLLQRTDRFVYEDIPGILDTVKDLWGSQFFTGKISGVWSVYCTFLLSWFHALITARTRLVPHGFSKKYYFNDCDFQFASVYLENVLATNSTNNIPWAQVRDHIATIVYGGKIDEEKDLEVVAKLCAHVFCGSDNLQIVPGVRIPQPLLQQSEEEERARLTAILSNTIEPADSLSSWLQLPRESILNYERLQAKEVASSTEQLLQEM

[2] = molecular target: GFP-Sc-Dyn AAA3 E/Q (E2488Q) (Saccharomyces cerevisiae, UniProt P36022, E2488Q); test: NADH-coupled steady-state ATPase assay, GFP-Sc-Dyn AAA3 E/Q mutant; format: biochemical, S. cerevisiae
Chain of GFP-Sc-Dyn AAA3 E/Q (E2488Q) (Saccharomyces cerevisiae, UniProt P36022, E2488Q) (P36022 1219-4092 E2488Q): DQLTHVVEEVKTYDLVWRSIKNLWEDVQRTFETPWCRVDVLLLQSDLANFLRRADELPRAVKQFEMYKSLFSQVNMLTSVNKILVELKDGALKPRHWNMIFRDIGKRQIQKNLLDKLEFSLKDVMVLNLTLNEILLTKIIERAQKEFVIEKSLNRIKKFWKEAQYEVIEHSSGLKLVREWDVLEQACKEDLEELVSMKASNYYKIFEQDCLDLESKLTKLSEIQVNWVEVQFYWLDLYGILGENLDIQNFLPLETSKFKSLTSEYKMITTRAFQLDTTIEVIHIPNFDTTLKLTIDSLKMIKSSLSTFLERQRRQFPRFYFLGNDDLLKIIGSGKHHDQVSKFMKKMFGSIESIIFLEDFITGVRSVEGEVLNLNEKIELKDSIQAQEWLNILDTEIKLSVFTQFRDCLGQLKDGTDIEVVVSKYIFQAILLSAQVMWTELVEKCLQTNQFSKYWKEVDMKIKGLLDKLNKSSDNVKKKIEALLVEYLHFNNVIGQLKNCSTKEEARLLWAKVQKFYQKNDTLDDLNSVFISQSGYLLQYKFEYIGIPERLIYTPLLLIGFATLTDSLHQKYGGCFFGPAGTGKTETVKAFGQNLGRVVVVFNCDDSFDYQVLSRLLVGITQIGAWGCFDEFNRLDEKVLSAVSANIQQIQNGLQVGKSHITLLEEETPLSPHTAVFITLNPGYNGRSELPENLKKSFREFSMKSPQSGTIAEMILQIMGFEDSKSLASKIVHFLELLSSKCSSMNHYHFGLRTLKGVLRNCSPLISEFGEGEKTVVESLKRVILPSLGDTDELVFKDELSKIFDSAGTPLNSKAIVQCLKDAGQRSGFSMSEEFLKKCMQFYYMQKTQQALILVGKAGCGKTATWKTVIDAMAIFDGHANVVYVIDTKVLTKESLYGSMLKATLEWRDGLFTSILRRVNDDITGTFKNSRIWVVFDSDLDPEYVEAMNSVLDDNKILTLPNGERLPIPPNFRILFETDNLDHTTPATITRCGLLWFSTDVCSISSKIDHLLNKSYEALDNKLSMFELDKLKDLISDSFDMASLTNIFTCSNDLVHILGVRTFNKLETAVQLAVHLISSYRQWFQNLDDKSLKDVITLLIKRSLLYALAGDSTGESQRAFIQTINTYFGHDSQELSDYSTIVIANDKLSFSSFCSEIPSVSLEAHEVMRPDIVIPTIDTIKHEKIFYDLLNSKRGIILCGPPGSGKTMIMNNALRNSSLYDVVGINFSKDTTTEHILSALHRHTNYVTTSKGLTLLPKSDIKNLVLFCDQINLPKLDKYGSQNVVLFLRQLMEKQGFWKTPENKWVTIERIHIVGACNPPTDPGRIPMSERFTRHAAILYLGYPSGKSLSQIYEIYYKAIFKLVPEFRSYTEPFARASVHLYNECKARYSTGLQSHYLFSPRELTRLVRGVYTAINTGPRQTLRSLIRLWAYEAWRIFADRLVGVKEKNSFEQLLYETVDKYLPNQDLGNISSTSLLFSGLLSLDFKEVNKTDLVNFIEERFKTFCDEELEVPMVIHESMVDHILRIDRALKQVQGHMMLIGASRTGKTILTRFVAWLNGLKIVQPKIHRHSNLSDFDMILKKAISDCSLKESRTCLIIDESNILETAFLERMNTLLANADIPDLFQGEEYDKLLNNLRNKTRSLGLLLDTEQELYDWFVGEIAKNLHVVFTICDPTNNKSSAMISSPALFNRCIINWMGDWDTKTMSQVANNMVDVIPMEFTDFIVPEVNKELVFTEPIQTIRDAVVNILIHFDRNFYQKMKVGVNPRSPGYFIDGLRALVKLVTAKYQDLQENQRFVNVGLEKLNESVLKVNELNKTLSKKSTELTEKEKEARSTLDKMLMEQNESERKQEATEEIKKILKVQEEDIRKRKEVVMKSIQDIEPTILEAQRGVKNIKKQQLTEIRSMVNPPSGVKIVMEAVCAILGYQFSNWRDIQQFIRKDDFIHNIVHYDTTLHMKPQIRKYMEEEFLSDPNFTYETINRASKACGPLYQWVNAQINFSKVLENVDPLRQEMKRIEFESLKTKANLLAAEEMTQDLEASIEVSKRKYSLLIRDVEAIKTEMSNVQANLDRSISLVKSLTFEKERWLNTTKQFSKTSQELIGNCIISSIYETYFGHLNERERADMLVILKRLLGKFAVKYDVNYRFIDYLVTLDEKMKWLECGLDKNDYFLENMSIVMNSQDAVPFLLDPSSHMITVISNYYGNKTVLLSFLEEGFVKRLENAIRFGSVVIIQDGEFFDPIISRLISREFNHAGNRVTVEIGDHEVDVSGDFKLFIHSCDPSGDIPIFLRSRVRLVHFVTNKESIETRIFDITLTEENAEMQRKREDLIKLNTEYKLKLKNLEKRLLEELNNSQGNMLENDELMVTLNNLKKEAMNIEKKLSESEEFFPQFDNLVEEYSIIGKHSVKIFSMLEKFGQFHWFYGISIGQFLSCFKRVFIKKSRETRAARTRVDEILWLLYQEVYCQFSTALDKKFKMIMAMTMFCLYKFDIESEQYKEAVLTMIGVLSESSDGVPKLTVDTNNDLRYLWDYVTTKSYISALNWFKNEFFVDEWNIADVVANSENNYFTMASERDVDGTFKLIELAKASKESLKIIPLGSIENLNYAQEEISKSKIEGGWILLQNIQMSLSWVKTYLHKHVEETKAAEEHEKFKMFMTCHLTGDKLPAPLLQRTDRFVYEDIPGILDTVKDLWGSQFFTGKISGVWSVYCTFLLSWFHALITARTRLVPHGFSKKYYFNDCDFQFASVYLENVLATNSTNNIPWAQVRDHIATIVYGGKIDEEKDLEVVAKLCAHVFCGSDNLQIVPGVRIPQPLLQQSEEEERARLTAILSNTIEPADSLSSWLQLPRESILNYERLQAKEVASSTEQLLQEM

[3] = molecular target: GFP-Sc-Dyn AAA3 E/Q (E2488Q); test: as above; format: biochemical, S. cerevisiae; details: 1 mM MgATP, n=3
[4] = molecular target: Xl-katanin (Xenopus laevis, UniProt Q9PUL2); test: NADH-coupled steady-state ATPase assay, Xl-katanin; format: biochemical, X. laevis
Chain of Xl-katanin (Q9PUL2 whole entry): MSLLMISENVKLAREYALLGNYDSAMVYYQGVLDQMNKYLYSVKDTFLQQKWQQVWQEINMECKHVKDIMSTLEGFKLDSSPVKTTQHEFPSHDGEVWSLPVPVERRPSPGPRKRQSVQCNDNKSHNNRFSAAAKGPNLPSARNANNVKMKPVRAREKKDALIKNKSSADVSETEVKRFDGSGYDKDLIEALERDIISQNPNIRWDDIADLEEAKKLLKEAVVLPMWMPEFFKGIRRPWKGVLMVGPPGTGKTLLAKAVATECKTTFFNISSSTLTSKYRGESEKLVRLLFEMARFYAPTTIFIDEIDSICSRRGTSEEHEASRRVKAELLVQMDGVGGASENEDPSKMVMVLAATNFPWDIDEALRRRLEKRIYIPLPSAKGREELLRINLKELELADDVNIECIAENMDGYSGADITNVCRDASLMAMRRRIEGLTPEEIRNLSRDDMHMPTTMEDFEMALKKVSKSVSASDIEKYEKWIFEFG
Outline: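 Recombinant Xl-katanin (50 nM; E. coli, MBP-trap, MonoQ and gel filtration) in 25 mM K-HEPES pH 7.5, 70 mM KCl, 20 mM (NH4)2SO4, 5 mM MgCl2, 2.5 mM DTT, 0.01% Triton X-100 plus NADH-coupled regeneration mix. After 10 min RT preincubation with test compound, MgATP started the reaction. The fluorescence decrease rate (340/440 nm) was converted to ATPase rate using an ADP standard curve.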

[5] = molecular target: Sc-DynGST (Saccharomyces cerevisiae, UniProt P36022); test: Single-molecule motility assay; format: biochemical, S. cerevisiae
Chain of Sc-DynGST (P36022 1219-4092 limits assumed): as the sequence (P36022 1219-4092 E2488Q) above, with Q1270E counted along it

[6] = molecular target: T2, GFP-Sc-Dyn (Saccharomyces cerevisiae, UniProt P36022); test: Microscale thermophoresis; format: binding, S. cerevisiae; details: for FNorm, GFP-Sc-Dyn (MST) / ΔFNorm, GFP-Sc-Dyn (MST): mean ± SD; for FNorm, GFP-Sc-Dyn (MST): n=3; for ΔFNorm, GFP-Sc-Dyn (MST): absence of AMPPNP, n=5
T2 sequence (P36022 1219-4092): as the sequence (P36022 1219-4092 E2488Q) above, with Q1270E counted along it

[7] = molecular target: T2, GFP-Sc-Dyn; test: Microtubule gliding assay; format: biochemical, S. cerevisiae; details: 25 μM compound
[8] = single-molecule, 0-50 μM compound
[9] = 1% DMSO, 1 mM Mg-ATP, mean ± SD

N#Cc1c(C2(c3ccc(Cl)cc3)CC2)nn2c(=O)c(Oc3cccc(Br)c3)c[nH]c12 [compound 20, 6-(3-bromophenoxy)-2-[1-(4-chlorophenyl)cyclopropyl]-7-oxo-4H-pyrazolo[1,5-a]pyrimidine-3-carbonitrile]
EC50 [1]: 22 ± 5.3 µM
IC50 [2]: 8.2 ± 1.4 µM
IC50 fold lower than that of GFP-Sc-Dyn, AAA3 E/Q mutant [3]: ~ 2 fold
Reduction of ATPase activity, Xl-katanin ([4]; 20 μM, 1 mM MgATP): < 25%
Percent steady-state ATPase activity, Xl-katanin ([4]; compound 20 μM, mean ± SD, n=3): 76 ± 9.0%
EC50 [5]: 12.7 ± 2.5 µM
Pausing during processive runs (in words) ([5]; single-molecule): no significant pausing
Effect on dynein processivity (run length) (in words) [5, 8]: little to no effect
Effect on dynein velocity (in words) [5, 8]: little to no effect
FNorm, GFP-Sc-Dyn (MST) ([6]; 12.5 μM compound, AMPPNP 100 μM): 0.8 ± 2
FNorm, GFP-Sc-Dyn (MST) ([6]; 12.5 μM compound, AMPPNP 1 mM): 1.9 ± 1.2
ΔFNorm, GFP-Sc-Dyn (MST) ([6]; 12.5 μM compound): 3.0 ± 5.0
FNorm, GFP-Sc-Dyn (MST) ([6]; 25 μM compound, AMPPNP 100 μM): 2.4 ± 2.3
FNorm, GFP-Sc-Dyn (MST) ([6]; 25 μM compound, AMPPNP 1 mM): 0.1 ± 1
ΔFNorm, GFP-Sc-Dyn (MST) ([6]; 25 μM compound): 6.7 ± 5.2
ΔFNorm lower than that of the WT control ([6]; 50 μM compound 20, AMPPNP 1 mM): ~ 93%
FNorm, GFP-Sc-Dyn (MST) ([6]; 50 μM compound, AMPPNP 100 μM): 9.3 ± 2.3
FNorm, GFP-Sc-Dyn (MST) ([6]; 50 μM compound, AMPPNP 1 mM): 1.2 ± 2
ΔFNorm, GFP-Sc-Dyn (MST) ([6]; 50 μM compound): 16 ± 2.8
EC50 ([6]; EC50, binding to GFP-Sc-Dyn (MST), mean ± 95% CI, n=9, Figures 5D-E): 70 ± 31 µM
EC50 ([6]; EC50, binding to WT GFP-Sc-Dyn (MST), mean ± 95% CI, n=4, Figure 5N, compared with V2391S/M2732S mutant): 36 ± 7.8 µM
Hill slope, binding to GFP-Sc-Dyn (MST) ([6]; mean ± 95% CI, n=9): 1.7 ± 0.6
Time until most microtubules become immotile [7]: ≤ 30 min
Microtubule gliding velocity, 30 minutes after treatment [7, 9]: 3 ± 5
Microtubule gliding velocity, immediately after treatment [7, 9]: 35 ± 19
